Experimental data from ChEMBL document CHEMBL3603779, “Identification and Optimization of Benzimidazole Sulfonamides as Orally Bioavailable Sphingosine 1-Phosphate Receptor 1 Antagonists with in Vivo Activity” (J Med Chem, 2015).
Active and inactive are the calls of the source. The calls are words filed in the database; no cut-off is given here.

How the values were obtained:
[1] = biological target: Sphingosine 1-phosphate receptor 1 (Homo sapiens, UniProt P21453); assay: Antagonist activity against human S1P1 receptor expressed in human U2OS cells co-expressing GFP assessed as inhibition of S1P-induced receptor translocation; assay type: cell-based
Sphingosine 1-phosphate receptor 1, sequence (P21453 whole entry): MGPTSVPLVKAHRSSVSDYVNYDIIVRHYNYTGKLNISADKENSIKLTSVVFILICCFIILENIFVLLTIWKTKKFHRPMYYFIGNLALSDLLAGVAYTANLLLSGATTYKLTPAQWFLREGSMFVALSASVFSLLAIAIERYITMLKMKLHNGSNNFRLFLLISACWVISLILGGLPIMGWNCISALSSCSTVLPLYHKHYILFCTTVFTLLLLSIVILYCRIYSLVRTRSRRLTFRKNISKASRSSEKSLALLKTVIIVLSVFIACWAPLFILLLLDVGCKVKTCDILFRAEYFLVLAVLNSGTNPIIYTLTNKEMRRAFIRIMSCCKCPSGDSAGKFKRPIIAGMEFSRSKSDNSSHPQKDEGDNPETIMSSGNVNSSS
Outline: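 Cellular S1P1 translocation (internalization) assay with antagonist; EC50 reported as mean of at least three separate determinations ± standard deviation.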

[2] = Intrinsic clearance in human liver microsomes pre-incubated at 37 degC for 5 mins before NADPH addition by LCMS/MS method; assay type: ADME; conditions: read-out: CLH
[3] = biological target: Cytochrome P450 2C19 (Homo sapiens, UniProt P33261); assay: Inhibition of CYP2C19 in human liver microsomes incubated for 5 mins in presence of NADPH and specific substrates by LC/MS/MS method; assay type: ADME
Cytochrome P450 2C19, sequence (P33261 whole entry): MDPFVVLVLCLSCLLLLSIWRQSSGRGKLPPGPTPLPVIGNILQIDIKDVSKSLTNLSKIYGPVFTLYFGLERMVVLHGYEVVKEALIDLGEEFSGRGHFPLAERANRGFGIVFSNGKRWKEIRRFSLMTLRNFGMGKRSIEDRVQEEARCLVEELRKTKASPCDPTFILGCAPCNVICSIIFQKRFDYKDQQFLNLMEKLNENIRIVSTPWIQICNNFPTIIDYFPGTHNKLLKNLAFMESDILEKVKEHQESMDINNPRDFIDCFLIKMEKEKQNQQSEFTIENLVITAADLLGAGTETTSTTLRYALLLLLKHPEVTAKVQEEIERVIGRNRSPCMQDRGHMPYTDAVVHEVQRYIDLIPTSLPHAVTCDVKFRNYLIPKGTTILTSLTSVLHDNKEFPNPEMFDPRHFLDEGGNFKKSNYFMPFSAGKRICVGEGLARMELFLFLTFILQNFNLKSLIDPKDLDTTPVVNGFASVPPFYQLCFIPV

[4] = biological target: T1, Cytochrome P450 3A4 (Homo sapiens, UniProt P08684); assay: Inhibition of CYP3A4 in human liver microsomes incubated for 5 mins in presence of NADPH and specific substrates by LC/MS/MS method; assay type: ADME
T1 sequence (P08684 whole entry): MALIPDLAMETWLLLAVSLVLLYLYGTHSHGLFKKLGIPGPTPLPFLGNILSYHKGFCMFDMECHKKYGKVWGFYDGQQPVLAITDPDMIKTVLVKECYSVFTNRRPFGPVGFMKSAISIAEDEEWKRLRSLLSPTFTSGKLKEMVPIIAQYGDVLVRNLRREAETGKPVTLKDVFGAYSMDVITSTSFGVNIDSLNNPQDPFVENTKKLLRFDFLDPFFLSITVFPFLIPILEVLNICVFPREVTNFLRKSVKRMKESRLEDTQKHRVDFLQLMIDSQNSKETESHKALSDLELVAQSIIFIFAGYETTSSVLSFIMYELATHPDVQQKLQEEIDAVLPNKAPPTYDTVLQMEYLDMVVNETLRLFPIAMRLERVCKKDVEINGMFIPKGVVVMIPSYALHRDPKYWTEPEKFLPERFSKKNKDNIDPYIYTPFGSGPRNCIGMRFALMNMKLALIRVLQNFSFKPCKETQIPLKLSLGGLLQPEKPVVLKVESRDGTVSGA

[5] = biological target: T2, Cytochrome P450 3A5 (Homo sapiens, UniProt P20815); assay: Inhibition of CYP3A5 in human liver microsomes incubated for 5 mins in presence of NADPH and specific substrates by LC/MS/MS method; assay type: ADME
T2 sequence (P20815 whole entry): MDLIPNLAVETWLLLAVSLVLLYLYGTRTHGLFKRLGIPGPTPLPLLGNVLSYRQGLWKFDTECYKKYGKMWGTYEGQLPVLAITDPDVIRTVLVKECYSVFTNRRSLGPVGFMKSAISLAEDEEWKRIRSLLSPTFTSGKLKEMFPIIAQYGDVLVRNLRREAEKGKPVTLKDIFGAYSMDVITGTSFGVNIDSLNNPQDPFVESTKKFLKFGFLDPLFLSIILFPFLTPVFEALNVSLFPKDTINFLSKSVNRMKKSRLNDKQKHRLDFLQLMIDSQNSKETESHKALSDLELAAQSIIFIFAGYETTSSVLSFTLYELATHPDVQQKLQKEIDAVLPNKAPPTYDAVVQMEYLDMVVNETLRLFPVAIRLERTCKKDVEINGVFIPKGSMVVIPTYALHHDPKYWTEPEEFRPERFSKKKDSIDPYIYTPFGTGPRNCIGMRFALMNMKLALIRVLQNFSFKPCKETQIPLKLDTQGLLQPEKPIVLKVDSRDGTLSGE

[6] = Lipophilicity, log D of the compound at pH 7.4; assay type: physicochemical; conditions: buffer
[7] = biological target: T3, Nuclear receptor subfamily 1 group I member 2 (Homo sapiens, UniProt O75469); assay: Activation of human PXR expressed in human HepG2 cells co-expressing CYP3A4 assessed as CYP3A4 activation at 10 uM by luciferase reporter gene assay relative to rifampicin; assay type: ADME, cell-based; conditions: hepg2, 10 µM
T3 sequence (O75469 whole entry): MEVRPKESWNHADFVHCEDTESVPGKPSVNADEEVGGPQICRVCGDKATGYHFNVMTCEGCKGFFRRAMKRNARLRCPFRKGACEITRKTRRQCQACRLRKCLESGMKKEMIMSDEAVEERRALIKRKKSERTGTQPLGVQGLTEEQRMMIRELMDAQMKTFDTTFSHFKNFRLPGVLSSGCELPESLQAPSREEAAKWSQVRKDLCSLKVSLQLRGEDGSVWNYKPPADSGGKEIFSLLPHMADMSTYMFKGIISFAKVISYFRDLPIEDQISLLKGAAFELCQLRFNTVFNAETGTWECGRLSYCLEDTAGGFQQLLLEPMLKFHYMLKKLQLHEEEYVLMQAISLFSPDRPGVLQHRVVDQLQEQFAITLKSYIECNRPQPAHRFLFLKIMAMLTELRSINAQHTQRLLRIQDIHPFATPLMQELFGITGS
Outline: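 Single-concentration PXR reporter gene screen, compound at 10 μM; activation expressed as a percentage of the response to rifampicin, also at 10 μM.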

[8] = biological target: T1, Cytochrome P450 3A4; assay: Induction of CYP3A4 activation in human hepatocytes at 10 uM incubated for 48 hrs using testosterone substrate relative to rifampicin; assay type: ADME, cell-based, Hepatocyte
Outline: (§1)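 Human hepatocyte CYP3A induction, testosterone probe with 6-β-hydroxytestosterone as marker; activity expressed as % of the rifampicin response; hepatocytes from two donors tested.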

[9] = biological target: T2, Cytochrome P450 3A5; assay: Induction of CYP3A5 activation in human hepatocytes at 10 uM incubated for 48 hrs using testosterone substrate relative to rifampicin; assay type: ADME, cell-based, Hepatocyte; outline: as §1
[10] = biological target: Sphingosine 1-phosphate receptor 1 (Mus musculus) (UniProt O08530); assay: Antagonist activity against mouse S1P1 receptor expressed in human U2OS cells co-expressing GFP assessed as inhibition of S1P-induced receptor translocation; assay type: cell-based
Sphingosine 1-phosphate receptor 1 (Mus musculus), sequence (O08530 whole entry): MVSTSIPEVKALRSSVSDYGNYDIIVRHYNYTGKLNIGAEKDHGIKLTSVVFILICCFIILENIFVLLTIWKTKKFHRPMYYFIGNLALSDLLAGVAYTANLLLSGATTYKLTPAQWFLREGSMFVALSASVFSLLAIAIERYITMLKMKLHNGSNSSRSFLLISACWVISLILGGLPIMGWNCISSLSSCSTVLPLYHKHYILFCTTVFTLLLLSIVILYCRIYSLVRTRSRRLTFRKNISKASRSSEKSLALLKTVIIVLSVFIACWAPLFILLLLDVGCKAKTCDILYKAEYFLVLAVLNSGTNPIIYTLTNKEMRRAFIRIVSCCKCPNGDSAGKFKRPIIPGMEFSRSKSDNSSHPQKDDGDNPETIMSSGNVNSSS

[11] = biological target: Cytochrome P450 2D6 (Homo sapiens, UniProt P10635); assay: Inhibition of CYP2D6 in human liver microsomes incubated for 5 mins in presence of NADPH and specific substrates by LC/MS/MS method; assay type: ADME
Cytochrome P450 2D6, sequence (P10635 whole entry): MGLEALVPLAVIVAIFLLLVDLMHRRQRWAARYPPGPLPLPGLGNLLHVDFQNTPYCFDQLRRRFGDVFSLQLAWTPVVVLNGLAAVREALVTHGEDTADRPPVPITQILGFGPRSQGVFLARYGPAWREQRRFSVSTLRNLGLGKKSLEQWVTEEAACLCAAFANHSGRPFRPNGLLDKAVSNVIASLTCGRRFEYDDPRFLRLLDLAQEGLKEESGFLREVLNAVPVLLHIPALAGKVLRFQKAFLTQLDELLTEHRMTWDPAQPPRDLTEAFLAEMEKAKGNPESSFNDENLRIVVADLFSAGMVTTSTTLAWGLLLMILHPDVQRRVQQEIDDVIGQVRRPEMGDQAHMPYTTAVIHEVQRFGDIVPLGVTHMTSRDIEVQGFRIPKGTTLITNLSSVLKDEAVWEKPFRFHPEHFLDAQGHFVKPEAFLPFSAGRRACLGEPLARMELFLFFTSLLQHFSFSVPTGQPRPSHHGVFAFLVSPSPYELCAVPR

SMILES	EC50 [1] [nM]	microsomal CLint [2] [µL/min/mg]	also measured
CCn1ncc(S(=O)(=O)N[C@H](C)c2nc3ccc(C(F)(F)F)cc3n2CC)c1C	430	> 100	
CCn1c([C@@H](C)NS(=O)(=O)c2ccncc2)nc2ccc(C(F)(F)F)cc21	26	45	IC50 [3]: 40 nM
CCn1c([C@@H](C)NS(=O)(=O)c2ccc(Cl)cc2)nc2cc(CO)ccc21	180	88	
CCn1c([C@@H](C)NS(=O)(=O)c2ccccc2)nc2ccc(C(F)(F)F)cc21	8	14	
CCn1c([C@@H](C)NS(=O)(=O)c2ccc(Cl)cc2)nc2ccc(CN(C)C)cc21	23500	30	
CCn1c([C@@H](C)NS(=O)(=O)c2cccnc2)nc2ccc(C(F)(F)F)cc21	30	> 100	IC50 [4]: 830 nM; IC50 [5]: 830 nM
CCn1c(C(C)NS(=O)(=O)c2ccc(Cl)cc2)nc2ccncc21 (stereo not drawn)	1170	93	
CCn1c([C@@H](C)NS(=O)(=O)c2cnn(C(C)C)c2C)nc2ccc(C(F)(F)F)cc21	1100	> 100	
CCn1c(C(C)NS(=O)(=O)c2ccc(Cl)cc2)nc2ncccc21 (stereo not drawn)	310	15	
CCn1c([C@@H](C)NS(=O)(=O)c2cn(C)c(C)n2)nc2ccc(C(F)(F)F)cc21	4000	43	
CCCn1cc(S(=O)(=O)N[C@H](C)c2nc3ccc(C(F)(F)F)cc3n2CC)c(C)n1	420	> 100	
CCn1c([C@@H](C)NS(=O)(=O)c2ccc(CC(C)C)cc2)nc2ccc(C(F)(F)F)cc21	1800	> 100	
CCn1c([C@@H](C)NS(=O)(=O)c2ccc(C#N)cc2)nc2cnc(C(F)(F)F)cc21	3		logD [6]: 1.6; Activity [7]: 32%; Activity [8]: < 40%; Activity [9]: < 40%
CCn1c([C@@H](C)NS(=O)(=O)C2CC2)nc2ccc(C(F)(F)F)cc21	9000	< 3	
CCn1c([C@@H](C)NS(=O)(=O)c2ccc(C#N)cc2)nc2ccc(C(F)(F)F)cc21	12	34	
CCn1c([C@@H](C)NS(=O)(=O)c2ccccn2)nc2ccc(C(F)(F)F)cc21	9200	< 3	
CCn1c([C@@H](C)NS(=O)(=O)c2ccc(F)cc2)nc2ccc(C(F)(F)F)cc21	7	26	inhibition [10]: Active
CCn1c([C@@H](C)NS(=O)(=O)c2ccc(Cl)cc2)nc2ccc(CO)cc21	5	84	
CCn1c([C@@H](C)NS(=O)(=O)c2ccc(C#N)cc2)nc2cnc(OC)cc21	9		logD [6]: 1.4; Activity [7]: 18%; Activity [8]: < 40%; Activity [9]: < 40%
CCn1c([C@@H](C)NS(=O)(=O)c2ccc(C#N)nc2)nc2cnc(OC)cc21	28		logD [6]: 1; Activity [7]: 11%; Activity [8]: < 40%; Activity [9]: < 40%
CCn1c(C(C)NS(=O)(=O)c2ccc(Cl)cc2)nc2cccnc21 (stereo not drawn)	2340	94	

SMILES	EC50 [1] [nM]	microsomal CLint [2] [µL/min/mg]	also measured
CCn1c([C@@H](C)NS(=O)(=O)c2ccc(Cl)cc2)nc2cc(N3CCOCC3)ccc21	2420	45	
CCn1c([C@@H](C)NS(=O)(=O)c2ccc(Cl)cc2)nc2cc(C#N)ccc21	130	71	
CCn1c([C@@H](C)NS(=O)(=O)c2cccc(C#N)c2)nc2ccc(C(F)(F)F)cc21	57	> 100	
CCn1c([C@@H](C)NS(=O)(=O)c2ccc(C#N)cc2)nc2cnccc21	34		Activity [7]: 14%; Activity [8]: < 40%; Activity [9]: < 40%
CCn1c([C@@H](C)NS(=O)(=O)c2ccc(Cl)cc2)nc2cccc(Cl)c21	800	> 100	
CCCn1ncc(S(=O)(=O)N[C@H](C)c2nc3ccc(C(F)(F)F)cc3n2CC)c1C	800	> 100	
CCn1c([C@@H](C)NS(=O)(=O)c2c(F)cc(F)cc2F)nc2ccc(C(F)(F)F)cc21	240	19	
CCn1c([C@@H](C)NS(=O)(=O)c2ccc(NC(C)=O)c(C)c2)nc2ccc(C(F)(F)F)cc21	12400	> 100	
CCn1c(C(C)NS(=O)(=O)c2ccc(Cl)cc2)nc2cnccc21 (stereo not drawn)	210	35	IC50 [11]: 230 nM; IC50 [3]: 910 nM
CCn1c([C@@H](C)NS(=O)(=O)c2ccc(C#N)cc2)nc2cnc(C3CC3)cc21	6		logD [6]: 1.9; Activity [7]: 27%; Activity [8]: < 40%; Activity [9]: < 40%
CCn1c([C@@H](C)NS(=O)(=O)c2cnc(C)n2C)nc2ccc(C(F)(F)F)cc21	650	58	
CCn1c([C@@H](C)NS(=O)(=O)C2CCCC2)nc2ccc(C(F)(F)F)cc21	1800		
CCn1c([C@@H](C)NS(=O)(=O)c2ccc(C)cc2)nc2ccc(C(F)(F)F)cc21	24	> 100	
CCn1c([C@@H](C)NS(=O)(=O)c2ccc(Cl)cc2)nc2ccc(S(C)(=O)=O)cc21	1840	< 5	
CCn1c([C@@H](C)NS(=O)(=O)c2ccc(Cl)cc2)nc2cc(C(N)=O)ccc21	190	< 5	
CCn1c([C@@H](C)NS(=O)(=O)c2ccc(Cl)cc2)nc2cc(F)c(Cl)cc21	1	> 100	
CCn1cc(S(=O)(=O)N[C@H](C)c2nc3ccc(C(F)(F)F)cc3n2CC)cn1	590	95	
CCn1c([C@@H](C)NS(=O)(=O)c2cn(C)nc2C)nc2ccc(C(F)(F)F)cc21	1000	28	
CCn1c([C@@H](C)NS(=O)(=O)c2ccc(Cl)cc2)nc2ccc(OC)cc21	9	> 100	
CCn1c([C@@H](C)NS(=O)(=O)c2cccc(Cl)c2)nc2ccc(C(F)(F)F)cc21	27	> 100	
CCn1c([C@@H](C)NS(=O)(=O)c2cnc(NC(C)=O)s2)nc2ccc(C(F)(F)F)cc21	2200	15	
